# Screening data as filed in PubChem.
# Sampled rows, rich in hits. Any-hit rate of the full collection: about 2.6%.
# SENP6 block: SENP6 protease inhibition. Q9GZR1. Recombinant SENP6 catalytic domain, aminoluciferin luminescence. inhibition, % at 10 µM. actives 1.8% (n = 330,000). AID 2599;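 active = inhibition above about 50% at the single tested dose, limit read from the data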;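 also: plate controls were DMSO wells with enzyme for no effect and DMSO wells lacking enzyme for full effect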
# UCH37 inh: human UCH37 deubiquitinating enzyme inhibition | Q9Y5K5 | purified proteasome/UCH37, Ub-AMC cleavage fluorescence | inhibition, % (no concentration beside the values) | actives 0.33% (n = 330,000) | AID 588478;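 active = mean inhibition over replicate wells above about 20%, limit read from the data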;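 also: 0% = compound-free wells with enzyme and 100% = wells lacking proteasome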
#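 Assay system: Proteasome-bound UCH37. Buffer or medium: pH 7.4 Tris-HCl (50 mM) with ovalbumin, ATP-MgCl2, DTT. Incubation: 30 min preincubation with enzyme, 25 min cleavage at room temperature. Measured by: fluorescence, ex 355 nm, em 460 nm. Read-out basis: percent inhibition. Control set: wells without proteasome as full block, compound-free enzyme plus substrate as uninhibited.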
# SENP7 block: SENP7 protease inhibition. actives 1.5% (n = 330,000). inhibition, % at 5 µM. recombinant SENP7, Z-RLRGG-aminoluciferin luminescence, 40 min. AID 434973. Q9BQF6;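 active = inhibition above about 50% at the single test dose, limit read from the data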;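 also: plate controls were DMSO with enzyme for no effect and no enzyme buffer wells for full effect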
# SENP8 block-1: SENP8 protease inhibition; actives 1.2% (n = 330,000); Q96LD8; AID 2540; purified SENP8, Z-RLRGG-aminoluciferin cleavage, luminescence; inhibition, % at 10 µM; in the data active = inhibition above about 50%
# Target sequence (Q96LD8 whole entry, looked up): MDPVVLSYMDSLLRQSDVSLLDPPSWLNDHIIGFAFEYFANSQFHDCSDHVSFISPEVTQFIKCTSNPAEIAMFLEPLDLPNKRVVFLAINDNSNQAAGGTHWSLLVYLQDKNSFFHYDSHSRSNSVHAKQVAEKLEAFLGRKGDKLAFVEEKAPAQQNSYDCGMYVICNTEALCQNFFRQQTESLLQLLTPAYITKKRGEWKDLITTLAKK
# SENP1 FRET inh: inhibitors of human SENP1 SUMO protease catalytic domain; recombinant SENP1 catalytic domain, CyPet-SUMO1-YPet FRET cleavage; actives 0.21% (n = 360,000); Q9P0U3; inhibition, % at 10 µM;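 active = inhibition at least 30% at 10 µM, raw YFP signal under a set limit, fluorescence ratio 0.5 to 1.5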;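 also: 0% = enzyme with DMSO and 100% = no enzyme wells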
# Target sequence (Q9P0U3 419-644 limits assumed): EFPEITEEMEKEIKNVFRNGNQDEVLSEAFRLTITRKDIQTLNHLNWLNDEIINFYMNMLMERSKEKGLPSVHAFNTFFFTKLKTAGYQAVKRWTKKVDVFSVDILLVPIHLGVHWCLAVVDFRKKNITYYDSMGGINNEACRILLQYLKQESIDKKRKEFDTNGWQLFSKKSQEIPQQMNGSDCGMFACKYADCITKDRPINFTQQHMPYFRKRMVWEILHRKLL
#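 material = recombinant human SENP1 catalytic domain, His6-tagged | quantity = 20 pM enzyme | reagent = 25 nM SUMO1 FRET substrate | compound dosing = 10 µM single point, 0.5% DMSO | timing = 50 min enzyme reaction, room temperature, light-protected | detection = FRET, CFP and YFP emission | control set = no-enzyme low, enzyme-DMSO high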
# SENP8 block-2: SENP8 (human) protease inhibition; AID 602440; inhibition, % at 20 µM; recombinant SENP8, Nedd8 substrate fluorescence; actives 0.64% (n = 360,000); Q96LD8; in the data active = inhibition mostly above about 40%, no sharp cut-off; inactive = mostly below about 27%
# SENP8 confirm: confirmation of human SENP8 protease inhibitors | shares compounds with SENP7 block | Recombinant SENP8, Z-RLRGG-aminoluciferin luminescence, 60 min | inhibition, % at 12.5 µM | actives 40% (n = 6,200);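 active = mean inhibition across replicates above about 50%, limit read from the data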
# SENP6 confirm: human SENP6 inhibition, confirmed | shares compounds with SENP7 block | inhibition, % at 12.5 µM | actives 58% (n = 6,200) | recombinant SENP6, Z-RLRGG-aminoluciferin luminescence
# SENP7 conf: confirmation of human SENP7 protease inhibitors; AID 488917; shares compounds with SENP7 block; actives 69% (n = 6,200); inhibition, % at 12.5 µM; recombinant SENP7, Z-RLRGG-aminoluciferin luminescence, 40 min
# Casp3 select: selectivity test for SENP inhibitors: human caspase-3 inhibition | actives 60% (n = 6,200) | inhibition, % at 12.5 µM | shares compounds with SENP7 block | purified caspase-3, Z-DEVD-aminoluciferin luminescence, 60 min;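 active = mean inhibition above about 50%, limit read from the data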;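 also: plate controls were enzyme with DMSO for no effect and wells without caspase-3 for full effect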
# Luc interf: luminescence interference (SENP counter-screen); shares compounds with SENP7 block; actives 39% (n = 6,200); inhibition, % at 12.5 µM; Pre-incubated SENP8/Z-RLRGG-aminoluciferin, luciferase luminescence interference;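 active = mean inhibition above about 50% when retested at one dose, limit read from the data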;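 also: plate controls were DMSO wells with completed reaction for no effect and substrate without enzyme for full effect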
# The depositor's hits bear a star; · = no result shown.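 The calls were made as follows, unless noted: active = mean inhibition above about 50% in the one-dose retest (limit read from the data); inactive = the rest.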
SMILES,SENP6 block,UCH37 inh,SENP7 block,SENP8 block-1,SENP1 FRET inh,SENP8 block-2,SENP8 confirm,SENP6 confirm,SENP7 conf,Casp3 select,Luc interf
CCn1c(C(C#N)C(=NS(=O)(=O)c2cccs2)c2ccccc2)nc2ccccc21 (stereo not drawn),·,5,·,·,·,·,·,·,·,·,·
Fc1ccccc1-c1nc(-c2ccc(-c3nn[nH]n3)cc2)no1,97*,0,92*,96*,-4,-236,98*,98*,102*,96*,98*
Cc1ccccc1NC(=O)Cn1c(C)nc2ccc(N)cc2c1=O,4,-71,0,3,-4,-404,·,·,·,·,·
Cc1ccc(C(=O)Nc2cccc(C(=O)NC3CCCC3)c2)cc1,-7,4,-2,0,-1,6,·,·,·,·,·
CCOc1ccc(OCC)c(NC(=O)CSCCc2ccccn2)c1,82*,6,9,2,2,26,11,6,-3,-6,-6
O=S(=O)(ON=C1CCCc2ccccc21)c1ccccc1,·,1,·,·,·,·,·,·,·,·,·
COc1cc(OC)c(NC2=CC(=O)C(=O)c3ccccc32)cc1Cl,79*,·,53*,70*,1,-292,-23,87*,73*,10,-8
Cc1ccc(-c2nn(Cc3ccccc3)cc2/C=C/C(=O)O)cc1,-12,1,-3,-6,1,18,·,·,·,·,·
Cc1ccc(CC(=O)Nc2ncc([N+](=O)[O-])s2)cc1,91*,2,63*,88*,-14,-175,93*,93*,99*,91*,55*
Cc1ccc(Nc2nc(Cl)c(C=O)s2)cc1Cl,94*,-17,87*,93*,-28,-365,69*,96*,85*,52*,10
Nc1nnnn1N=Cc1cc(Br)ccc1O,·,7,·,·,·,·,·,·,·,·,·
Cc1ccc(-c2ccnc3c(Cl)c(C)nn23)cc1,13,-32,-7,4,-13,-38,·,·,·,·,·
Clc1ccccc1-c1nnc(-c2ccccc2Cl)o1,83*,2,-1,77*,-3,21,79*,83*,94*,69*,50*
Cc1cccc(N=Cc2ccccn2)n1,·,1,·,·,·,·,·,·,·,·,·
Cc1cc(C(=O)Nc2sc3c(c2C#N)CCCCC3)cs1,57*,-21,77*,31,-24,-20,16,38,40,23,16
O=C(Nc1ccccc1Cl)c1c(F)c(F)c(F)c(F)c1F,0,5,-6,-9,0,2,·,·,·,·,·
COc1ccc(C(=O)C2CCCN(C(=O)c3ccc4nccnc4c3)C2)c(C)c1 (stereo not drawn),57*,6,-7,7,3,-2,-21,-17,-8,-8,-5
Nc1cc(N)cc(-c2nc3ccccc3o2)c1,8,-4,5,3,-14,-410,·,·,·,·,·
COc1ccc(-c2cc(=O)c3c(O)c(OC)c(O)cc3o2)cc1,84*,7,87*,83*,0,6,90*,90*,99*,89*,55*
Cc1ccc(OCc2ccc(C(=O)O)o2)cc1C,88*,2,82*,84*,0,26,4,93*,101*,41,93*
Cc1ccc(-c2cc(C(=O)NN=Cc3c(C)nn(C)c3C)c3ccccc3n2)cc1C,·,-25,·,·,·,·,·,·,·,·,·
